Values after ≈ are worked out from the molar mass of the structure shown.
Experiments:
Assay type in all cases: functional
Klebsiella pneumoniae = assay: Antibacterial activity against multidrug-resistant Klebsiella pneumoniae ATCC 700603 assessed as zone of inhibition by disc diffusion method
Enterobacter cloacae = assay: Antibacterial activity against Enterobacter cloacae ATCC 23355 assessed as zone of inhibition by disc diffusion method
Escherichia coli = assay: Antibacterial activity against beta-lactam resistant Escherichia coli BAA 2326 assessed as zone of inhibition by disc diffusion method
Acinetobacter baumannii [1] = assay: Antibacterial activity against multidrug-resistant Acinetobacter baumannii BAA 1605 assessed as zone of inhibition by disc diffusion method
Bacillus anthracis = assay: Antibacterial activity against Bacillus anthracis Sterne 34F2 assessed as zone of inhibition by disc diffusion method
Enterococcus faecium = assay: Antibacterial activity against vancomycin-resistant Enterococcus faecium ATCC 700221 assessed as zone of inhibition by disc diffusion method
Enterococcus faecalis = assay: Antibacterial activity against vancomycin-susceptible Enterococcus faecalis ATCC 29212 assessed as zone of inhibition by disc diffusion method
Staphylococcus aureus [2] = assay: Antibacterial activity against methicillin-susceptible Staphylococcus aureus ATCC 25923 assessed as zone of inhibition by disc diffusion method
Staphylococcus aureus [3] = assay: Antibacterial activity against community acquired methicillin-resistant Staphylococcus aureus BAA 1747 assessed as zone of inhibition by disc diffusion method
Staphylococcus aureus [4] = assay: Antibacterial activity against hospital acquired methicillin-resistant Staphylococcus aureus ATCC 43300 assessed as zone of inhibition by disc diffusion method
Staphylococcus aureus [5] = assay: Antibacterial activity against heterogeneous vancomycin-intermediate resistant Staphylococcus aureus Mu3 ATCC 700698 assessed as zone of inhibition by disc diffusion method
Staphylococcus aureus [6] = assay: Antibacterial activity against vancomycin-intermediate resistant Staphylococcus aureus Mu50 ATCC 700699 assessed as zone of inhibition by disc diffusion method
Staphylococcus aureus [7] = assay: Antibacterial activity against vancomycin-resistant Staphylococcus aureus HIP11714 assessed as zone of inhibition by disc diffusion method
[8] = tested on: Staphylococcus epidermidis; assay: Antibacterial activity against Staphylococcus epidermidis ATCC 14990 assessed as zone of inhibition by disc diffusion method
Acinetobacter baumannii [9] = assay: Antibacterial activity against Acinetobacter baumannii ATCC 19606 assessed as zone of inhibition by disc diffusion method
Pseudomonas aeruginosa = assay: Antibacterial activity against Pseudomonas aeruginosa ATCC 15422 assessed as zone of inhibition by disc diffusion method
Staphylococcus aureus [10] = assay: Antibacterial activity against methicillin-susceptible Staphylococcus aureus ATCC 25923 assessed as bacterial growth inhibition incubated for 20 hrs by broth dilution method
Method in brief: (§1)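 Broth microdilution: 0.5 McFarland suspension from an overnight culture, diluted 1:100 in cation-adjusted Mueller Hinton broth (CAMHB), given serial dilutions of test agent for 20 h at 37 °C. MIC is the lowest concentration with no visible growth.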

Staphylococcus aureus [11] = assay: Bactericidal activity against methicillin-susceptible Staphylococcus aureus ATCC 25923 assessed as bacterial killing incubated for over night
Method in brief: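 5 μL from each well was spotted on agar and incubated overnight. MBC was taken as the lowest concentration with no visible growth.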

Staphylococcus aureus [12] = assay: Ratio of MBC to MIC against methicillin-susceptible Staphylococcus aureus ATCC 25923
Method in brief: (§2)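 For MBC, 5 μL from each well was spotted on agar and incubated overnight; MBC is the lowest concentration with no visible growth. Ratio taken as MBC over MIC.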

Staphylococcus aureus [13] = assay: Antibacterial activity against methicillin-resistant Staphylococcus aureus ATCC 43300 assessed as bacterial growth inhibition incubated for 20 hrs by broth dilution method; method in brief: as §1
Staphylococcus aureus [14] = assay: Bactericidal activity against methicillin-resistant Staphylococcus aureus ATCC 43300 assessed as bacterial killing incubated for over night; method in brief: as §2
Staphylococcus aureus [15] = assay: Antibacterial activity against linezolid-resistant Staphylococcus aureus assessed as bacterial growth inhibition incubated for 20 hrs by broth dilution method; method in brief: as §1
Staphylococcus aureus [16] = assay: Antibacterial activity against heterogeneous vancomycin-intermediate Staphylococcus aureus Mu3 ATCC 700698 assessed as bacterial growth inhibition incubated for 20 hrs by broth dilution method; method in brief: as §1
Staphylococcus aureus [17] = assay: Bactericidal activity against heterogeneous vancomycin-intermediate Staphylococcus aureus Mu3 ATCC 700698 assessed as bacterial killing incubated for over night; method in brief: as §2
Staphylococcus aureus [18] = assay: Ratio of MBC to MIC against heterogeneous vancomycin-intermediate Staphylococcus aureus Mu3 ATCC 700698; method in brief: as §2
Staphylococcus aureus [19] = assay: Antibacterial activity against vancomycin-intermediate resistant Staphylococcus aureus Mu50 ATCC 700699 assessed as bacterial growth inhibition incubated for 20 hrs by broth dilution method; method in brief: as §1
Staphylococcus aureus [20] = assay: Bactericidal activity against vancomycin-intermediate resistant Staphylococcus aureus Mu50 ATCC 700699 assessed as bacterial killing incubated for over night; method in brief: as §2
Staphylococcus aureus [21] = assay: Ratio of MBC to MIC against vancomycin-intermediate resistant Staphylococcus aureus Mu50 ATCC 700699; method in brief: as §2
Staphylococcus aureus [22] = assay: Antibacterial activity against vancomycin-resistant Staphylococcus aureus HIP11714 assessed as inhibition of bacterial growth incubated for 20 hrs by broth microdilution method; conditions: HIP11714, 20 h; method in brief: as §1
Staphylococcus aureus [23] = assay: Bactericidal activity against Vancomycin-resistant Staphylococcus aureus HIP11714 assessed as bacterial killing incubated for over night; method in brief: as §2
Staphylococcus aureus [24] = assay: Antibacterial activity against vancomycin-intermediate Staphylococcus aureus clinical isolate 12 assessed as bacterial growth inhibition after 20 hrs by broth microdilution assay; method in brief: as §1
Staphylococcus aureus [25] = assay: Antibacterial activity against vancomycin-resistant Staphylococcus aureus clinical isolate 10 assessed as bacterial growth inhibition after 20 hrs by broth microdilution assay; method in brief: as §1
Staphylococcus aureus [26] = assay: Antibacterial activity against methicillin-susceptible Staphylococcus aureus ATCC 25923 in presence of glutathione
Method in brief: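 Broth microdilution MIC: a 0.5 McFarland suspension from overnight culture was diluted 1:100 in cation-adjusted Mueller Hinton broth supplemented with glutathione 100 μM. It was exposed to serial dilutions for 20 h at 37 °C. MIC was taken as the lowest concentration with no visible growth.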

Staphylococcus aureus [27] = assay: Antibacterial activity against methicillin-susceptible Staphylococcus aureus ATCC 25923 in presence of 0.05% v/v albumin
Staphylococcus aureus [28] = assay: Antibacterial activity against methicillin-susceptible Staphylococcus aureus ATCC 25923 in presence of 5% v/v serum
Staphylococcus aureus [29] = assay: Antibacterial activity against methicillin-susceptible Staphylococcus aureus ATCC 25923 in presence of 10% v/v serum
Staphylococcus aureus [30] = assay: Ratio of MBC to MIC against methicillin-resistant Staphylococcus aureus ATCC 43300; method in brief: as §2
Staphylococcus aureus [31] = assay: Ration of MBC to MIC against Vancomycin-resistant Staphylococcus aureus HIP11714; method in brief: as §2

Compound	diameter of the inhibition zone (DIZ) (Klebsiella pneumoniae) [mm]	diameter of the inhibition zone (DIZ) (Enterobacter cloacae) [mm]	diameter of the inhibition zone (DIZ) (Escherichia coli) [mm]	diameter of the inhibition zone (DIZ) (Acinetobacter baumannii [1]) [mm]	diameter of the inhibition zone (DIZ) (Bacillus anthracis) [mm]	diameter of the inhibition zone (DIZ) (Enterococcus faecium) [mm]	diameter of the inhibition zone (DIZ) (Enterococcus faecalis) [mm]	diameter of the inhibition zone (DIZ) (Staphylococcus aureus [2]) [mm]	diameter of the inhibition zone (DIZ) (Staphylococcus aureus [4]) [mm]	diameter of the inhibition zone (DIZ) [8] [mm]	diameter of the inhibition zone (DIZ) (Acinetobacter baumannii [9]) [mm]	diameter of the inhibition zone (DIZ) (Pseudomonas aeruginosa) [mm]	MIC (Staphylococcus aureus [10]) [µM]	MBC (Staphylococcus aureus [11]) [µM]	Ratio (Staphylococcus aureus [12])	MIC (Staphylococcus aureus [13]) [µM]	MBC (Staphylococcus aureus [14]) [µM]	MIC (Staphylococcus aureus [15]) [µM]	MIC (Staphylococcus aureus [16]) [µM]	MBC (Staphylococcus aureus [17]) [µM]	other results
CCCCCCCCCSSc1ccccn1	0	0	0	0	25	8	8	20	22	41	0	0	12.5 (≈ 3.37 µg/mL)	> 50	>4	6.25 (≈ 1.68 µg/mL)	> 50	25 (≈ 6.74 µg/mL)	6.25 (≈ 1.68 µg/mL)	> 50	diameter of the inhibition zone (DIZ) (Staphylococcus aureus [3]): 19 mm; diameter of the inhibition zone (DIZ) (Staphylococcus aureus [5]): 22 mm; diameter of the inhibition zone (DIZ) (Staphylococcus aureus [6]): 30 mm; diameter of the inhibition zone (DIZ) (Staphylococcus aureus [7]): 21 mm; Ratio (Staphylococcus aureus [18]): >8; MIC (Staphylococcus aureus [19]): 1.56 µM (≈ 0.42 µg/mL); MBC (Staphylococcus aureus [20]): 25 µM (≈ 6.74 µg/mL); Ratio (Staphylococcus aureus [21]): 16; MIC (Staphylococcus aureus [22]): 12.5 µM (≈ 3.37 µg/mL); MBC (Staphylococcus aureus [23]): > 50 µM; MIC50 (Staphylococcus aureus [24]): 6.25 µM (≈ 1.68 µg/mL); MIC90 (Staphylococcus aureus [24]): 12.5 µM (≈ 3.37 µg/mL); MIC50 (Staphylococcus aureus [25]): 6.25 µM (≈ 1.68 µg/mL); MIC90 (Staphylococcus aureus [25]): 12.5 µM (≈ 3.37 µg/mL); MIC (Staphylococcus aureus [26]): 50 µM; MIC (Staphylococcus aureus [27]): 25 µM; MIC (Staphylococcus aureus [28]): 25 µM; MIC (Staphylococcus aureus [29]): 50 µM
CCCCCCCSSc1ccccn1	0	0	0	0	50	10	10	>50	46	>50	0	0	12.5 (≈ 3.02 µg/mL)	> 50	>4	6.25 (≈ 1.51 µg/mL)	> 50	25 (≈ 6.04 µg/mL)	12.5 (≈ 3.02 µg/mL)	> 50	Ratio (Staphylococcus aureus [30]): >8; Ratio (Staphylococcus aureus [18]): >4; MIC (Staphylococcus aureus [19]): 3.13 µM (≈ 0.756 µg/mL); MBC (Staphylococcus aureus [20]): 25 µM (≈ 6.04 µg/mL); Ratio (Staphylococcus aureus [21]): 8; MIC (Staphylococcus aureus [22]): 6.25 µM (≈ 1.51 µg/mL); MBC (Staphylococcus aureus [23]): > 50 µM; Ratio (Staphylococcus aureus [31]): >8; MIC50 (Staphylococcus aureus [24]): 12.5 µM (≈ 3.02 µg/mL); MIC90 (Staphylococcus aureus [24]): 12.5 µM (≈ 3.02 µg/mL); MIC50 (Staphylococcus aureus [25]): 6.25 µM (≈ 1.51 µg/mL); MIC90 (Staphylococcus aureus [25]): 12.5 µM (≈ 3.02 µg/mL); MIC (Staphylococcus aureus [26]): 50 µM; MIC (Staphylococcus aureus [27]): 12.5 µM; MIC (Staphylococcus aureus [28]): 25 µM; MIC (Staphylococcus aureus [29]): 25 µM

From ChEMBL document CHEMBL4715813, “Allicin-inspired pyridyl disulfides as antimicrobial agents for multidrug-resistant Staphylococcus aureus” (Eur J Med Chem, 2018)
